In ChEMBL document CHEMBL1126662, “Synthesis and use of the n-bromododecane-1,12-diols as conformational probes for general anesthetic target sites” (J Med Chem, 1993):
Values after ≈ are worked out from the molar mass of the structure shown.

How the values were obtained:
[1] = Aqueous solubility in 25 mM N-glycyl-glycine and 10 mM MgSO4 (pH 7.8); type: physicochemical; conditions: 25 mM N-glycyl-glycine and 10 mM MgSO4 buffer, read-out: S
Summary of the method: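 Diol solubility measured at 25 ± 1 °C in pH 7.8 buffer (25 mM N-glycylglycine, 10 mM MgSO4), a modified Curry method; dissolved diol quantified by inhibition of firefly luciferase. Values mean ± SE.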

[2] = Headecane/water partition coefficient expressed as the equilibrium ratio of the molar concentration in n-hexadecane to that in the buffer; type: physicochemical
Summary of the method: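 Molar partition between n-hexadecane and pH 7.8 glycylglycine/MgSO4 buffer at 25 ± 1 °C; aqueous diol measured by luciferase method; at least five independent determinations per diol; mean ± SE.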

[3] = Concentration which inhibits luciferase activity by 50% when the luciferon concentration is at its Km; set-up: species or system Lampyridae
Summary of the method: (§1)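 Luciferase purified from Photinus pyralis lanterns by affinity chromatography; light-emission assay at 25 ± 1 °C with 2 mM ATP, competitive versus luciferin. Diols added in ethanol (final 23 mM, also in controls). Triplicate activities at ~5 diol levels each paired with control; Ki by weighted least squares from ~15 estimates; EC50 = 2Ki at luciferin Km.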

[4] = Inhibition constant for firefly luciferase was evaluated; set-up: species or system Lampyridae; summary of the method: as §1
[5] = Concentration which anesthetizes 50% of a population of Rana temporaria tadpoles at 20 degrees Centigrade; type: functional, frog
Summary of the method: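 Rana temporaria tadpoles (20–25 mm) at 20 ± 1 °C, six per beaker in 7–10 beakers of tap water with graded diol. Endpoint: no reflex to gentle glass-rod tap on side or snout, tested every 15 min up to 2 h; Waud dose–response analysis. Convulsing tadpoles excluded.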

| Structure (SMILES) | solubility [1] [µM] | Khd [2] | EC50 [3] [µM] | Ki [4] [µM] | EC50 [5] [µM] |
| --- | --- | --- | --- | --- | --- |
| OCCCCCCCCCCC(Br)CO (stereo not given) | 725 (≈ 204 µg/mL) | 13 | 0.88 | 0.44 | 34 |
| OCCCCCCCCCCCCO | 95 (≈ 19.2 µg/mL) | 4.7 | 1.54 | 0.77 | 39 |

More lines, now with the values ahead:

| solubility [1] [µM] | Khd [2] | EC50 [3] [µM] | Ki [4] [µM] | EC50 [5] [µM] | Structure (SMILES) |
| --- | --- | --- | --- | --- | --- |
| 800 (≈ 225 µg/mL) | 3.1 | 1.74 | 0.87 | 56 | OCCCCCCCCCC(Br)CCO (stereo not given) |
| 2260 (≈ 636 µg/mL) | 0.32 | 29.2 | 14.6 | 97 | OCCCCCCC(Br)CCCCCO (stereo not given) |
| 2340 (≈ 658 µg/mL) | 0.9 | 7.38 | 3.69 | 29 | OCCCCCCCC(Br)CCCCO (stereo not given) |
